Laboratory results from publication PMC7541604 (Clinical cancer research : an official journal of the …, 2020).
“And” between values parts separate entries of the source, which are not always exact repeats. Identical values can stand only once.

What was measured:
Assay type in all cases: in vivo, human
[1] = Clinical safety monitoring incl. serum TSH; settings: microdose tracer 201±12 MBq, <25 μg IV, n=30 patients
Summary of the method: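 Microdose tracer was given IV after seven drops SSKI orally ≥2 h pre-injection, repeated daily for two weeks. Serum TSH was measured <1 week pre-injection as baseline and again 6-12 months post-injection. Toxicity signs and symptoms were checked at each imaging time-point, and patients reported adverse symptoms over the following 30 days.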

[2] = Plasma radioHPLC analysis of tracer metabolism; settings: for Relative amount in plasma supernatant, GM: % of total activity of identified radioHPLC peaks
[3] = Whole blood and plasma radioassay of tracer clearance
Summary of the method: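 Tracer was injected IV over 1-2 min and blood drawn through a separate peripheral line at 10, 20 and 30 min and 1-2 or 3-4 h, plus 20-24 h in a subset (n=7). Whole blood and/or plasma were radioassayed by well counter. α and β half-lives came from biexponential fits, summarized as geometric mean. Plasma exposure was expressed as %ID·g·h/mL from 10 min to 4 h.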

[4] = PET-derived urinary and biliary tracer excretion
Summary of the method: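 Serial PET, with bisacodyl 15 mg orally on three nights post-injection: at each time-point, 3D VOIs measured total activity in the urinary bladder and in the hepatobiliary tree plus bowel. Tracer lost by voiding or defecation was tracked from whole-FOV activity on decay-corrected serial scans, normalized to total activity on the initial scan immediately post-injection.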

[5] = test system: tumor epichaperome formations (epichaperome/HSP90); experiment: 124I-PU-H71 PET/CT tumor imaging in cancer patients
Summary of the method: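 Adults with solid malignancy or lymphoma received 201±12 MBq tracer IV over 1-2 min, no contrast, with SSKI thyroid blockade. PET-CT was done at 3-4 and 20-24 h post-injection, with 45-60 min emission and OSEM reconstruction (decay, attenuation, scatter corrected). The highest-SUV tumor per patient gave SUVpeak (mean voxel SUV in the 1-cm3 sphere of highest uptake, mass-normalized). Tumor:bloodpool and tumor:muscle ratios were compared at 4 vs 24 h by Wilcoxon signed-rank.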

[6] = PET/CT tracer biodistribution in normal organs
Summary of the method: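 Patients received 201±12 MBq tracer IV, with SSKI taken ≥2 h before and daily for two weeks. PET-CT ran skull vertex to proximal thighs at 3-4 and 20-24 h post-injection, with CT for attenuation correction and anatomic localization. Mean SUV was measured in normal organs, including aortic blood pool, humerus, axial skeleton and brain, at 4 and 24 h (n=30).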

[7] = patients, IV bolus, geometric mean
[8] = 4 hours post-injection, across patient population
[9] = one table row per patient, PET 4 h post-injection
[10] = one table row per patient, PET 24 h post-injection

## CC(C)NCCCn1c(Sc2cc3c(cc2I)OCO3)nc2c(N)ncnc21 [^124I-PU-H71]
[1]
  Adverse effects: no adverse effects
[1]; listed as PUH71 tracer
  Adverse effects: No signs or symptoms of adverse effects
[2]; 10 min after tracer injection
  Relative amount in plasma supernatant, GM: 69.2%
[2]; 20 min after tracer injection
  Relative amount in plasma supernatant, GM: 51.7%
[2]; 30 min after tracer injection
  Relative amount in plasma supernatant, GM: 44.9%
[2]; 1h after tracer injection
  Relative amount in plasma supernatant, GM: 32.3%
[2]; 4h after tracer injection
  Relative amount in plasma supernatant, GM: 22.7%
[2]; plasma, p.i.
  Time by which radiotracer became predominantly radiometabolites: ≤ 1 h
[3]; between patients
  Plasma AUC coefficient of variation: 36.6%
[3]; from 10 minutes to 4 hours post-injection
  Plasma radiotracer exposure: 1.7±0.6 % ID•g•h/mL
[3]; [7]
  Blood t1/2 α, GM: 7.9 min
  Blood t1/2 β, GM: 6.103 h
  Plasma t1/2 α, GM: 7.0 min
  Plasma t1/2 β, GM: 4.402 h
[4]
  Urinary excretion of tracer: 29.5 ±10.9 %ID
[4]; bisacodyl given
  Hepatobiliary excretion of tracer: 45.4 ±15.8 %ID
[5]; [8]
  Tumor:bloodpool ratio of radiotracer concentrations, average/SD: 3.2± 3.0
  Tumor:bloodpool ratio of radiotracer concentrations, maximum: up to 14.4
[5]; 24 h, person, stage IV pancreatic cancer (Fig. 1)
  Tumor:bloodpool SUV ratio: 19.8
[5]; 24 hours post-injection, across patient population
  Tumor:bloodpool ratio of radiotracer concentrations, average/SD: 3.9 ± 4.4
[5]; between patients
  24-hour tumor SUV average/SD: 0.9 ± 0.8
  24-hour tumor SUV coefficient of variation: 88.9%
  24-hour tumor SUV range: 0.1-3.8
[5]; n=26 evaluable patients, PET at 24 h
  Patients in whom PU-H71-avid tumors were detected: 58%
[5]; [9]
  T:B 4 h (tumor:blood pool SUVpeak ratio): 1.8 and 3.1 and 14.4 and 6.1 and 1.5 and 1.2 and 2.2 and 2.7 and 0.9 and 5.0 and 2.5 and 4.2 and 1.6 and 1.3 and 2.9 and 2.1 and 9.6 and 1.7 and 3.6
  T:M 4 h (tumor:muscle SUV ratio): 1.8 and 6.0 and 22.0 and 5.1 and 2.1 and 1.2 and 2.8 and 1.9 and 2.4 and 5.3 and 2.0 and 1.0 and 5.4 and 4.0 and 3.3 and 5.2 and 3.0 and 3.8 and 1.5 and 7.7 and 2.7 and 4.9
  Tumor SUV 4 h (SUVpeak): 1.1 and 1.6 and 11.0 and 2.5 and 0.64 and 0.8 and 0.7 and 0.9 and 3.4 and 1.7 and 3.2 and 2.1 and 1.3 and 1.8 and 2.7 and 1.5 and 2.2 and 1.2
[5]; [10]
  T:B 24 h (tumor:blood pool SUVpeak ratio): 1.0 and 5.6 and 13.1 and 1.7 and 4.0 and 0.6 and 3.0 and 1.2 and 3.2 and 0.9 and 5.1 and 2.4 and 19.8 and 0.7 and 1.8 and 1.3 and 3.6 and 5.9 and 2.3 and 7.8 and 4.8
  T:M 24 h (tumor:muscle SUV ratio): 1.6 and 11.2 and 20.0 and 8.0 and 6.7 and 1.2 and 6.0 and 2.3 and 1.5 and 6.4 and 1.0 and 1.1 and 8.8 and 2.1 and 6.2 and 2.5 and 4.6 ^****** and 1.4 and 3.3 and 5.6 and 5.2 and 17.5 and 1.3 and 5.1
  Tumor SUV 24 h (SUVpeak): 0.3 and 0.6 and 3.8 and 0.8 and 0.4 and 0.1 and 0.2 and 1.0 and 0.7 and 1.8 and 1.1 and 1.6 and 0.5 and 1.3 and 0.9 and 2.1 and 1.5
[5]; overall
  Decrease of tumor SUV between 4 to 24 hours: 1.0±1.4 SUV units
  Decrease of tumor SUV between 4 to 24 hours, range: −25.0 to +87.5%
[5]; overall, p=0.00002
  Decrease of tumor SUV between 4 to 24 hours, mean ± SD: 50.7 ± 27.0%
[5]; person, stage IV pancreatic cancer (Fig. 1)
  Increase of tumor:bloodpool SUV ratio between 3 and 24 h: 371%
[5]; population
  Median increase in tumor:bloodpool SUV ratio from 4 to 24 hours: 4.8%
  Median increase in tumor:muscle SUV ratio from 4 to 24 hours: 20.9%
  Range of change in tumor:bloodpool SUV ratio from 4 to 24 hours: −72.1 to +371.4%
  Range of change in tumor:muscle SUV ratio from 4 to 24 hours: −63.2 to +257.1%
[5]; population, p=0.02
  Average increase in tumor:muscle SUV ratio from 4 to 24 hours: 52.0 ± 87.3%
[5]; population, p=0.9
  Average increase in tumor:bloodpool SUV ratio from 4 to 24 hours: 25.7 ± 99.9%
[6]; PET
  Brain uptake: scant
[6]; average/SD, 24 hours post-injection
  24-hour bloodpool SUV: 0.2 ±0.1
